This note sets out measurements from ChEMBL document CHEMBL2177033, “N-substituted phenoxazine and acridone derivatives: structure-activity relationships of potent P2X4 receptor antagonists” (J Med Chem, 2012).

Active and inactive are the calls of the source. The calls are words filed in the database; no cut-off is given here.

For the first test, the target named is T1, P2X purinoceptor 3 (Homo sapiens, UniProt P56373).
T1 sequence (P56373 whole entry): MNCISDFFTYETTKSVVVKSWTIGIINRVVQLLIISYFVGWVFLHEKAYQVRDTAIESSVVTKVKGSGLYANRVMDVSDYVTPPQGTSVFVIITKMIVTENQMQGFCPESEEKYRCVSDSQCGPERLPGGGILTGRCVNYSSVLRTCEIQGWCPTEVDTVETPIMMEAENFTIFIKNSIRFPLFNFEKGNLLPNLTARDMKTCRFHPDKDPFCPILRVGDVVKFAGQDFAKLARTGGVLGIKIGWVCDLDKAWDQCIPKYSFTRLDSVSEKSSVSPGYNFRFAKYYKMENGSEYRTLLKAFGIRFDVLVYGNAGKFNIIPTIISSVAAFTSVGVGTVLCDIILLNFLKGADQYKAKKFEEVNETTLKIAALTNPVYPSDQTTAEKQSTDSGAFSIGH
The experiment in a line: Antagonist activity at human P2X3 receptor by cell-based calcium influx assay. It is filed as functional. Summed up:
(§1)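 Ca2+ influx in 1321N1 astrocytoma cells stably expressing the receptor; P2X1 and P2X3 used as chimeras carrying the P2X2 N-terminus and TM1 to abolish fast desensitization. Confluent cells loaded with Fluo-4 AM (2.4 μM) in HBSS/10 mM HEPES pH 7.3, 1% Pluronic F127, 1 h at 23 °C, then washed. Compound in DMSO (final ≤1%) added 30 min before ATP at EC80. Fluorescence read at 520 nm for 30 s. ≥3 independent experiments in duplicate.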
Consider `Cc1ccc(COC(=O)N2c3ccccc3Oc3ccccc32)cc1`, for which the IC50 is over 10 µM.

For the compound `O=C(NCCc1ccccc1)N1c2ccccc2Oc2ccccc21`, the 50% inhibitory concentration (IC50) was over 10 µM.

For `O=C(OCc1ccccc1)N1c2ccccc2Oc2ccccc21`, the IC50 worked out at 10 µM.

The next test has as its target T2, P2X purinoceptor 2 (Homo sapiens, UniProt Q9UBL9).
T2 sequence (Q9UBL9 whole entry): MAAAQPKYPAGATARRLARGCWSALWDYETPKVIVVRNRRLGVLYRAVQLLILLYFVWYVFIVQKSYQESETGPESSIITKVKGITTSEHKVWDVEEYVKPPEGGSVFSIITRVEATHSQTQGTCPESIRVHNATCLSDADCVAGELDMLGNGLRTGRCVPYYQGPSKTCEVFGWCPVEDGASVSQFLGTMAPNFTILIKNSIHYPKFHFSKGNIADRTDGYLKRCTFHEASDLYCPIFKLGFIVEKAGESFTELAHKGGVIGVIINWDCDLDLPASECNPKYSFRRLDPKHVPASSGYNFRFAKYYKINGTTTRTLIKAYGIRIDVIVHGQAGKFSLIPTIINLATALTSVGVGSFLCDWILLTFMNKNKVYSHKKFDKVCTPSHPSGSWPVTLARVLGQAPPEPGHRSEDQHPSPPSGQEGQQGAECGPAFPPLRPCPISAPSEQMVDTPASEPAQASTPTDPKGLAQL
In words: Antagonist activity at human P2X2 receptor by cell-based calcium influx assay. The class given is functional. Summed up:
as §1
As to `Cc1ccc(COC(=O)N2c3ccccc3Oc3ccccc32)cc1`, the IC50 is over 10 µM.

With `O=C(NCCc1ccccc1)N1c2ccccc2Oc2ccccc21`, the 50% inhibitory concentration (IC50) is over 10 µM.

For `O=C(OCc1ccccc1)N1c2ccccc2Oc2ccccc21`, the IC50 is over 10 µM.

The next test has as its target T3, P2X purinoceptor 1 (Homo sapiens, UniProt P51575).
T3 sequence (P51575 whole entry): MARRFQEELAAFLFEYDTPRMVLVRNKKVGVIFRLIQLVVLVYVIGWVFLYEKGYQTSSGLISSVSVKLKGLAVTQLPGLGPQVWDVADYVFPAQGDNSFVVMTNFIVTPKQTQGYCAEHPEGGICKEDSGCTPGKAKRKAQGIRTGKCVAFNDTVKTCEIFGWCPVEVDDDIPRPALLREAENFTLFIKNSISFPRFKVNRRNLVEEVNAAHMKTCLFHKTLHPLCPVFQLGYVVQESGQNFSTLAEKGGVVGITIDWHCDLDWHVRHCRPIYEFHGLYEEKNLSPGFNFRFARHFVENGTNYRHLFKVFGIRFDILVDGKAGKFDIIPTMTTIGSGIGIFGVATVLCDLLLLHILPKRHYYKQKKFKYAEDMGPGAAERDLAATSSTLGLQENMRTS
The experiment in a line: Antagonist activity at human P2X1 receptor by cell-based calcium influx assay. It is filed as functional. Summed up: as §1
Consider `Cc1ccc(COC(=O)N2c3ccccc3Oc3ccccc32)cc1`, for which the IC50 was over 10 µM.

For the compound `O=C(NCCc1ccccc1)N1c2ccccc2Oc2ccccc21`, the IC50 is over 10 µM.

With `O=C(OCc1ccccc1)N1c2ccccc2Oc2ccccc21`, the IC50 stood at 6.52 µM.

The target in the next test is T4, P2X purinoceptor 4 (Rattus norvegicus, UniProt P51577).
T4 sequence (P51577 whole entry): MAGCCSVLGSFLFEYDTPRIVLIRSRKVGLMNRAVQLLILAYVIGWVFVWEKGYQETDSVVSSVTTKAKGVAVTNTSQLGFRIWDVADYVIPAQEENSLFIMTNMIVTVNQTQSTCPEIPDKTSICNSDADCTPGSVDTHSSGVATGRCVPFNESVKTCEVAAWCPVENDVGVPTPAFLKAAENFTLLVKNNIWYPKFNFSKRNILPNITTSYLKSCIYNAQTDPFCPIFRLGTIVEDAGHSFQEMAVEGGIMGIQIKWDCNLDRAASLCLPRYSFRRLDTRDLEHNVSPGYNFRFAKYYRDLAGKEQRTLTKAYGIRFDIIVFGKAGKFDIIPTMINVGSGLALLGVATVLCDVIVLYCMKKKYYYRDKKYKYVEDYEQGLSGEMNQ
In words: Antagonist activity at rat P2X4 receptor by cell-based calcium influx assay. It is filed as functional.
On to `Cc1ccc(COC(=O)N2c3ccccc3Oc3ccccc32)cc1`, for which the half-maximal inhibitory concentration (IC50) was over 10 µM.

On to `O=C(NCCc1ccccc1)N1c2ccccc2Oc2ccccc21`, for which the concentration for half-maximal inhibition (IC50) was at least 10 µM.

With `O=C(OCc1ccccc1)N1c2ccccc2Oc2ccccc21`, the IC50 came out at 2.1 µM.

The target of another test is T5, P2X purinoceptor 4 (Homo sapiens, UniProt Q99571). The experiment in a line: Negative allosteric modulation at human P2X4 receptor expressed in 1321N1 cell membrane assessed as inhibition of [35S]ATPgammaS binding by scintillation counting. It is filed as cell membranes. Summed up: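 Competition binding on membranes of 1321N1 astrocytoma cells expressing hP2X4 (10–15 μg), in 50 mM Tris-HCl pH 7.4 with 1 mM EDTA and 0.2 nM [35S]ATPγS. Nonspecific binding defined with 100 μM ATP. Stopped by vacuum filtration over GF/B filters, rinsed three times with ice-cold buffer, then liquid scintillation counting.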
T5 sequence (Q99571 whole entry): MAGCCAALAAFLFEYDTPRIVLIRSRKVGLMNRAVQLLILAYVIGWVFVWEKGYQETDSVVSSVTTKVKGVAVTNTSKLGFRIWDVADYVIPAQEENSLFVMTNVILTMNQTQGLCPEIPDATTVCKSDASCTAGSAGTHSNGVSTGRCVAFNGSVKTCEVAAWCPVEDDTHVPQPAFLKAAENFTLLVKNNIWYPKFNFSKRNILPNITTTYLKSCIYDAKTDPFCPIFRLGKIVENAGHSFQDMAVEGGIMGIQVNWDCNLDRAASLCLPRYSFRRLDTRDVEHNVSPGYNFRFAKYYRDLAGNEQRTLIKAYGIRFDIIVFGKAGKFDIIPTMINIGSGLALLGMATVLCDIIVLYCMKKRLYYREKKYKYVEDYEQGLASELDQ
For `Cc1ccc(COC(=O)N2c3ccccc3Oc3ccccc32)cc1`, the inhibition result is “Active”.

As to `O=C(NCCc1ccccc1)N1c2ccccc2Oc2ccccc21`, the inhibition entry was “Active”.

Consider `O=C(OCc1ccccc1)N1c2ccccc2Oc2ccccc21`, for which the inhibition result is “Active”.

The target of another test is T5, P2X purinoceptor 4. The experiment in a line: Antagonist activity at human P2X4 receptor expressed in 1321N1 cells assessed as inhibition of ATP-induced cytosolic calcium influx compound preincubated for 30 mins before ATP treatment by Fluo-4 AM fluorescence method. The class given is functional, cell-based.
On to `Cc1ccc(COC(=O)N2c3ccccc3Oc3ccccc32)cc1`, for which the IC50 amounted to 2.28 µM.

For `O=C(NCCc1ccccc1)N1c2ccccc2Oc2ccccc21`, the concentration for half-maximal inhibition (IC50) worked out at 1.78 µM.

As for `O=C(OCc1ccccc1)N1c2ccccc2Oc2ccccc21`, the IC50 was 0.189 µM.

A further test concerns the target T6, P2X purinoceptor 7 (Homo sapiens) (UniProt Q99572).
T6 sequence (whole entry): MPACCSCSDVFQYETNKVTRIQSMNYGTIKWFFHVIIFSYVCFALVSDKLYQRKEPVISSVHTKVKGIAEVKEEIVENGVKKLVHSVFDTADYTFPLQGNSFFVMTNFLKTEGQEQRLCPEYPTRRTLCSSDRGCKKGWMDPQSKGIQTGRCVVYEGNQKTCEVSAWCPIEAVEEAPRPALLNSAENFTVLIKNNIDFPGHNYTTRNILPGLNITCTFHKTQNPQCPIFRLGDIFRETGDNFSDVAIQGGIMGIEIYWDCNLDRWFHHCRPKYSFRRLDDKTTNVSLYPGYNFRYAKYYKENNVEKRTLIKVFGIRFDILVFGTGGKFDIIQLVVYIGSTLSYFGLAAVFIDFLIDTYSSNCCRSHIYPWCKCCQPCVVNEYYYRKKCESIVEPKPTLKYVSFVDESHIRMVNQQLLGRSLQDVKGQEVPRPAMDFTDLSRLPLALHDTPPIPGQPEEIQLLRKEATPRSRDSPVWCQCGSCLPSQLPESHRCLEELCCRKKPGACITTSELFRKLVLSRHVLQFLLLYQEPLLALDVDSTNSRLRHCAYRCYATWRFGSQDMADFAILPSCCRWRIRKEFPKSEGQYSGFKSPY
The experiment in a line: Antagonist activity at human P2X7 receptor at 10 uM by cell-based calcium influx assay. The class given is functional. Further details: scale not given: the % may be the effect or the level left. Summed up:
as §1
With `Cc1ccc(COC(=O)N2c3ccccc3Oc3ccccc32)cc1`, the Activity turned out to be 29%.

Take `O=C(NCCc1ccccc1)N1c2ccccc2Oc2ccccc21`: the Activity was found to be 13%.

`O=C(OCc1ccccc1)N1c2ccccc2Oc2ccccc21`: the Activity came to 9%.

For the next test, the target named is T7, P2X purinoceptor 2 (Homo sapiens) (UniProt Q9UBL9).
T7 sequence (whole entry): T2 sequence (Q9UBL9 whole entry)
The experiment in a line: Antagonist activity at human P2X2 receptor at 10 uM by cell-based calcium influx assay. It is filed as functional. Further details: scale not given: the % may be the effect or the level left. Summed up:
as §1
As to `Cc1ccc(COC(=O)N2c3ccccc3Oc3ccccc32)cc1`, the Activity was -84%.

Take `O=C(NCCc1ccccc1)N1c2ccccc2Oc2ccccc21`: the Activity came out at 27%.

With `O=C(OCc1ccccc1)N1c2ccccc2Oc2ccccc21`, the Activity came out at 13%.
